Key:
Test in all cases: Membrane translocation by confocal microscopy in living LNCaP cells
Type in all cases: cell-based
GFP-tagged PKCθ ΔC1b = GFP-tagged PKCθ ΔC1b (Homo sapiens, UniProt Q04759, DEL232-281); settings: 100 nM, 1 μM and 10 μM PMA
[1] = target: GFP-tagged PKCθ C1a-C1a chimera (Homo sapiens, UniProt Q04759, A256N/A264Q/A278I/D263R/E246S/G249H/G266N/H247V/H271K/K235T/K240P/K261Q/L251F/L252V/L260Y/L280K/M267A/N238F/N268A/N279A/Q274I/R233E/R257K/R272K/S241Q/T250E/T275D/V236A/V269I/Y237T/Y239F)
In short: (§1)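 Full-length PKCθ constructs in pEGFP-N1 transfected into LNCaP cells 48 h after plating (RPMI 1640, 10% FBS, 37 °C). After 24 h, PMA is added in phenol red-free DMEM/1% FBS. Live confocal imaging at 488 nm every 30 s. Membrane/cytoplasm mean GFP ratio from 4 μm² regions is normalized to time 0 and read at 5 and 10 min. Three independent experiments, unpaired two-tailed t test.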

GFP-tagged PKCθ/K240P = GFP-tagged PKCθ/K240P (Homo sapiens, UniProt Q04759, K240P); settings: 1 μM PMA
In short: as §1

GFP-tagged PKCθ/P168K = GFP-tagged PKCθ/P168K (Homo sapiens, UniProt Q04759, P168K); settings: PMA, compared to wild type, not statistically significant
In short: as §1

[2] = target: GFP-tagged wild type PKCθ (Homo sapiens, UniProt Q04759)
In short: as §1

GFP-tagged PKCθ ΔC1a = GFP-tagged PKCθ ΔC1a (Homo sapiens, UniProt Q04759, DEL160-209)
In short: as §1

[3] = target: GFP-tagged PKCθ C1b-C1b chimera (Homo sapiens, UniProt Q04759, A164V/A195M/A196N/A207N/D203T/E161R/E178T/F166N/F167Y/F179L/H177G/I197V/I202Q/I206A/K185R/K199H/K200R/K208L/N184A/N194G/P168K/Q169S/Q189K/Q192A/R191D/S174E/T163K/T165Y/V175H/V180L/Y188L); settings: response after 100 nM PMA, compared to wild type
In short: as §1

`CCCCCCCCCCCCCC(=O)O[C@@H]1[C@@H](C)[C@@]2(O)[C@@H](C=C(CO)C[C@]3(O)C(=O)C(C)=C[C@@H]23)[C@@H]2C(C)(C)[C@]12OC(C)=O` [PMA, phorbol 12-myristate 13-acetate] was tested, and the “translocation to the plasma membrane (membrane/cytoplasm ratio)” value (“translocation … (membrane/cytoplasm ratio)” for short) (GFP-tagged PKCθ ΔC1b) was “complete loss of plasma membrane translocation”, the “translocation … (membrane/cytoplasm ratio)” value ([1]; 1 μM PMA) was “no translocation” and the “translocation … (membrane/cytoplasm ratio)” value ([1]; 10 μM PMA) was “very small but statistically significant increase in the translocation”. The “translocation … (membrane/cytoplasm ratio)” value (GFP-tagged PKCθ/K240P) was “modestly decreased translocation”, the “translocation … (membrane/cytoplasm ratio)” value (GFP-tagged PKCθ/P168K) was “increased translocation” and the “translocation … (membrane/cytoplasm ratio)” value ([2]; 100 nM PMA) was “little response”. The “translocation … (membrane/cytoplasm ratio)” value ([2]; 1 and 10 μM PMA, 5 and 10 min) was “translocated in a dose dependent manner”, the “enhancement of translocation to the plasma membrane” value (GFP-tagged PKCθ ΔC1a; 100 nM PMA, deletion of C1a versus full length PKCθ) was 5 fold and the “translocation … (membrane/cytoplasm ratio)” value (GFP-tagged PKCθ ΔC1a; PMA, compared to wild type) was “enhanced membrane interaction compared to the wild type”. The “translocation … (membrane/cytoplasm ratio)” value [3] was “stronger translocation”.

Source: article PMC6957261 (Biochimica et biophysica acta. Biomembranes, 2018)
